Reference: ChEMBL document CHEMBL4364335, “Highly hydrophilic 1,3-oxazol-5-yl benzenesulfonamide inhibitors of carbonic anhydrase II for reduction of glaucoma-related intraocular pressure” (Bioorg Med Chem, 2019)
Active and inactive are the calls of the source. No cut-off for these calls is given here.

What was measured:
Carbonic anhydrase 2 = Carbonic anhydrase 2 (Homo sapiens, UniProt P00918); assay: Inhibition of human carbonic anhydrase 2 incubated for 15 mins by phenol red staining-based stopped flow CO2 hydrase assay
Carbonic anhydrase 4 = Carbonic anhydrase 4 (Homo sapiens, UniProt P22748); assay: Inhibition of human carbonic anhydrase 4 incubated for 15 mins by phenol red staining-based stopped flow CO2 hydrase assay
[1] = Toxicity in New Zealand White rabbit assessed as induction of eye lid closure at 0.5% administered topically to the eye; parameters: species or system Oryctolagus cuniculus; details: in vivo, topical_or_ocular
In short: (§1)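 Single 25 µl drop given to the left eye of albino rabbits, which were held immobile for one minute afterwards. Irritation was followed by eye throughout the experiment and scored as blinking, head shaking or eyelid closure, with the duration of closure noted in seconds.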

Oryctolagus cuniculus [2] = assay: Reduction of intraocular pressure in ocular normotensive New Zealand White rabbit at 0.5 % administered topically to the eye measured for 0.5 to 8 hrs by tonometry; format: functional, organism-based
Carbonic anhydrase 1 = Carbonic anhydrase 1 (Homo sapiens, UniProt P00915); assay: Inhibition of human carbonic anhydrase 1 incubated for 15 mins by phenol red staining-based stopped flow CO2 hydrase assay
Carbonic anhydrase 12 = Carbonic anhydrase 12 (Homo sapiens, UniProt O43570); assay: Inhibition of human carbonic anhydrase 12 incubated for 15 mins by phenol red staining-based stopped flow CO2 hydrase assay
Oryctolagus cuniculus [3] = assay: Reduction of intraocular pressure in ocular normotensive New Zealand White rabbit administered topically to the eye measured for 0.5 to 8 hrs by tonometry (reference value: 12.00 +/- 6.81%); format: functional; details: topical
Oryctolagus cuniculus [4] = assay: Reduction of intraocular pressure in ocular normotensive New Zealand White rabbit at 1% administered topically to the eye measured for 0.5 to 8 hrs by tonometry; format: functional, organism-based
[5] = Toxicity in New Zealand White rabbit assessed as induction of eye lid closure at 1% administered topically to the eye; parameters: species or system Oryctolagus cuniculus; details: in vivo, topical_or_ocular; in short: as §1
[6] = Toxicity in New Zealand White rabbit assessed as head shaking at 1% administered topically to the eye; parameters: species or system Oryctolagus cuniculus; details: in vivo, topical_or_ocular; in short: as §1
[7] = Toxicity in New Zealand White rabbit assessed as induction of eye lid closure at 2% administered topically to the eye; parameters: species or system Oryctolagus cuniculus; details: in vivo, topical_or_ocular; in short: as §1
Oryctolagus cuniculus [8] = assay: Reduction of intraocular pressure in ocular normotensive New Zealand White rabbit at 2% administered topically to the eye measured for 0.5 to 8 hrs by tonometry; format: functional, organism-based
[9] = Toxicity in New Zealand White rabbit assessed as head shaking at 2% administered topically to the eye; parameters: species or system Oryctolagus cuniculus; details: in vivo, topical_or_ocular; in short: as §1
[10] = Toxicity in New Zealand White rabbit assessed as head shaking at 0.5% administered topically to the eye; parameters: species or system Oryctolagus cuniculus; details: in vivo, topical_or_ocular; in short: as §1

Sequence of Carbonic anhydrase 12 (O43570 whole entry): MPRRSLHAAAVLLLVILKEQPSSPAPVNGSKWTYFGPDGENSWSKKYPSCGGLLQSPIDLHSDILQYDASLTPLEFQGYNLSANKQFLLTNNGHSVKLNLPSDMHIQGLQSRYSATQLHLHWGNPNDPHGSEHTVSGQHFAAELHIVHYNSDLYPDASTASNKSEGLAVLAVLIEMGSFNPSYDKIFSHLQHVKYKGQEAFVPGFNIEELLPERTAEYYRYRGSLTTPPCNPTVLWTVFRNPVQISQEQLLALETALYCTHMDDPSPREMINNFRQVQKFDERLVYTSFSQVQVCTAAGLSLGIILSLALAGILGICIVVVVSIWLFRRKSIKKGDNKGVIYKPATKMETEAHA
Sequence of Carbonic anhydrase 1 (P00915 whole entry): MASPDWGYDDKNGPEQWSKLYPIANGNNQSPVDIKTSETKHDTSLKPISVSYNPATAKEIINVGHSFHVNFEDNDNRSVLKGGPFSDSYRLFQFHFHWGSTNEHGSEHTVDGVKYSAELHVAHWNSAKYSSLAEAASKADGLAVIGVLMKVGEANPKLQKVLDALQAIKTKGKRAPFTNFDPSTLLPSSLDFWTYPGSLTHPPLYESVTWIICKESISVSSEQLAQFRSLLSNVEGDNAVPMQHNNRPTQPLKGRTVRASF
Sequence of Carbonic anhydrase 4 (P22748 whole entry): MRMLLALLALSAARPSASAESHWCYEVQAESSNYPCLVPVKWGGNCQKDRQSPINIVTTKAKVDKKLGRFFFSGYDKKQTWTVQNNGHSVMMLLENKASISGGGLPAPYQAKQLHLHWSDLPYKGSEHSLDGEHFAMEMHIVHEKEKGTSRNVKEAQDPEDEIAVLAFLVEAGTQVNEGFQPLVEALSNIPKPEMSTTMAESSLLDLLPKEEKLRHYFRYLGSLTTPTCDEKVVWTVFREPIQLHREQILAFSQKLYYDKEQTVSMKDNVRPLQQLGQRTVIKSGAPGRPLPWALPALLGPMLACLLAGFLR

Row | SMILES | Ki (Carbonic anhydrase 2) | Ki (Carbonic anhydrase 4) | Ki (Carbonic anhydrase 1) | Ki (Carbonic anhydrase 12) | Activity [1] | Activity (Oryctolagus cuniculus [2]) | Emax (Oryctolagus cuniculus [3]) | Activity (Oryctolagus cuniculus [4]) | Activity [5] | Activity [6] | Activity [7] | Activity (Oryctolagus cuniculus [8]) | Activity [9] | Activity [10]
1 | NCCNC(=O)c1ncc(-c2ccc(S(N)(=O)=O)cc2)o1 | – | – | 101 nM | 90.1 nM | – | – | 29.6% | Active | Non-Toxic | Non-Toxic | – | – | – | –
2 | CCN[C@H]1C[C@H](C)S(=O)(=O)c2sc(S(N)(=O)=O)cc21 [DORZOLAMIDE] | – | – | – | – | – | – | 27.8% | – | – | – | Non-Toxic | Active | Non-Toxic | –
3 | NS(=O)(=O)c1ccc(-c2cnc(C(=O)NC3CCNCC3)o2)cc1 | – | – | 50.8 nM | 87.3 nM | Non-Toxic | – | 19.4% | – | – | – | – | – | – | Non-Toxic

Further lines, with some results ahead:

Row | Ki (Carbonic anhydrase 2) | Ki (Carbonic anhydrase 4) | Ki (Carbonic anhydrase 1) | Ki (Carbonic anhydrase 12) | SMILES | Activity [1] | Activity (Oryctolagus cuniculus [2]) | Emax (Oryctolagus cuniculus [3]) | Activity (Oryctolagus cuniculus [4]) | Activity [5] | Activity [6] | Activity [7] | Activity (Oryctolagus cuniculus [8]) | Activity [9] | Activity [10]
4 | 0.54 nM | 257 nM | 61.9 nM | 91.5 nM | NC1CCN(C(=O)c2ncc(-c3ccc(S(N)(=O)=O)cc3)o2)CC1 | Toxic | inactive | 22% | – | – | – | – | – | – | –
5 | 5 nM | 420 nM | 109 nM | 68.5 nM | NS(=O)(=O)c1ccc(-c2cnc(C(=O)N3CCNCC3)o2)cc1 | – | – | 35.6% | Active | Non-Toxic | Non-Toxic | – | – | – | –
